Results: publication PMC5508335 (Journal of Veterinary Internal Medicine, 2017)
Like-named read-outs stand apart in the source and are kept apart here.

Columns and labels:
platelet function = assay: PFA-100 closure time, antiplatelet responder status; format: in vivo, dog
Outline: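 Fifteen healthy dogs received PO aspirin 2 mg/kg/d, clopidogrel 2–3 mg/kg/d, or either drug combined with prednisone 2 mg/kg/d for 28 days. Responders were defined by PFA closure time: above 300 sec for aspirin, or more than 30% above baseline for clopidogrel. Responder status was compared among groups by Fisher's exact test, with P < 0.05 as significant.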

healthy dogs = assay: Endoscopy of upper gastrointestinal tract after 28 days of therapy; format: in vivo, dog; settings: day 28; PO daily
Outline: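 Fifteen healthy dogs were randomized to five PO regimens for 28 days: aspirin 2 mg/kg/d, clopidogrel 2–3 mg/kg/d, prednisone 2 mg/kg/d, prednisone plus aspirin, or prednisone plus clopidogrel. The upper gastrointestinal tract was then assessed.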

platelet aggregation = settings: cats with cardiovascular disease already receiving clopidogrel, n = 3
[1] = tested on: platelet function (closure time)
[2] = tested on: beagles with and without MVMD; assay: Dobutamine stress echocardiography in beagles with mitral valve disease; format: in vivo, dog
[3] = tested on: dogs with pulmonic stenosis; format: in vivo, dog
[4] = tested on: dogs with hypoadrenocorticism; format: in vivo, dog
[5] = tested on: dogs with ventricular tachyarrhythmias; assay: Echocardiogram and 5-minute ECG before and after oral sotalol; format: in vivo, dog
[6] = format: in vivo, cats; settings: one 1.87 mg oral dose
[7] = tested on: dogs with gastrointestinal stromal tumors; assay: Retrospective evaluation of toceranib in canine GIST; format: in vivo, dog
[8] = tested on: fecal microbiota of healthy dogs; assay: Fecal microbiota qPCR Dysbiosis Index after oral tylosin; format: in vivo, dog; settings: 20 mg/kg q12 hr for 7 days
Outline: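 Ten healthy pet dogs were randomized double-blind to oral test compound at 20 mg/kg (n = 6) or placebo capsule (n = 4), given q12 hr for 7 days. Dogs stayed on their usual diet. Fecal samples were taken on days 0, 7, 10, 21 and 63, and a fecal score (1–7) was recorded daily during dosing.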

[9] = tested on: adrenal cortisol production; assay: ACTH stimulation test, serum cortisol by radioimmunoassay; format: in vivo, dog; settings: ± SEM
Outline: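 Dogs: 5 healthy controls and 10 previously diagnosed with hyperadrenocorticism. Each dog had two ACTH stimulation tests, one with a reference tetracosactrin product (0.04 mL/kg IV) and one with the test ACTH preparation (0.08 mL/kg IV). Blood was drawn just before injection and 60 minutes after. Serum cortisol was measured by validated radioimmunoassay and reported as mean ± SEM.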

[10] = tested on: dogs given PEG before colonoscopy; assay: Anti-emetic before orogastric PEG administration; format: in vivo, dog
Outline: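 46 dogs with naturally occurring disease needed PEG bowel cleansing before colonoscopy. They were randomized to one of two anti-emetics given SC 30 minutes before orogastric-tube PEG at 66 ml/kg. PEG was repeated 2 hours later without repeating the anti-emetic. Administration was by or under supervision of blinded authors. Vomiting and regurgitation were recorded after each PEG dose.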

healthy beagle dogs = settings: oral administration, ref previous studies performed by these authors; cited from earlier work
[11] = tested on: New Zealand rabbits with dilated cardiomyopathy induced by doxorubicin; assay: Doxorubicin-induced dilated cardiomyopathy in New Zealand rabbits; format: in vivo, rabbit
[12] = crossover study of IV dipyrone to control fever; format: in vivo, horses; settings: single 30 mg/kg IV, 6 hours post administration, versus placebo
[13] = tested on: healthy purpose-bred dogs; assay: Isoglycemic clamp in healthy dogs; format: in vivo, dog; settings: 2.4 nmol/kg SC
[14] = tested on: canine osteosarcoma cell lines; assay: Combination with MCT1/4 small molecule inhibitors in canine osteosarcoma cells; format: cell-based, dog
[15] = tested on: dogs with idiopathic IMPA; assay: Retrospective outcome of dogs with idiopathic IMPA; settings: dog, in vivo
healthy beagles = assay: Serum cPLI after high-dose prednisolone in healthy beagles; format: in vivo, dog; settings: 4 mg/kg/day SC for 2 or 3 weeks; six beagles
RBCs = assay: Lysis of canine RBCs by DMSO diluted in PBS; format: cell-based, dog
[16] = tested on: Dobermans with CHF due to DCM; assay: Randomized placebo-controlled survival trial in Dobermans with CHF due to DCM; format: in vivo, dog; settings: 50 mg twice daily plus standard therapies; 34 dogs; time to cardiac death
canine leukocytes = assay: LPS-stimulated leukocyte cytokine production in whole blood; format: cell-based, dog; settings: 10^−7 M, 24 h
Outline: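 Blood from eight healthy adult dogs was incubated with test compound (10−7 M) or control for 24 h. Leukocytes were then stimulated with LPS, and TNF and IL-10 production were measured by a canine-specific multiplex assay.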

equine neutrophils = assay: neutrophil respiratory burst, luminol chemoluminescence, opsonized zymosan; format: cell-based, horses; settings: TX 0.5 to 20 μM; dose dependent
[17] = distribution of danofloxacin and tulathromycin in plasma, ISF and PELF by age; format: in vivo, calves; settings: non‐linear mixed effect modeling
canine complement = format: biochemical, dog; settings: dose curves, at the doses evaluated
[18] = G2 MVMD, DIVEd/Ao less than 2.8
[19] = 2 mg/kg every 12 hours for 30 days

## CC(=O)Oc1ccccc1C(=O)O [A, aspirin]
Platelet function; day 14
  dogs classified as responders based on PFA closure times: 2/3
Platelet function; day 28
  dogs classified as responders based on PFA closure times: 1/3
Healthy dogs
  dogs with endoscopic lesions: 1/3

## COC(=O)[C@H](c1ccccc1Cl)N1CCc2sccc2C1 [clopidogrel]
Platelet aggregation
  PW-AA %Aggregation: 4–19%
Platelet function; day 14
  dogs classified as responders based on PFA closure times: 3/3
Platelet function; day 28
  dogs classified as responders based on PFA closure times: 3/3
[1]; cats already receiving clopidogrel, n = 6
  PFA-P2Y Closure Time: > 300 s
[1]; test repeated while receiving clopidogrel, n = 1
  PFA-P2Y Closure Time: > 300 s
Healthy dogs
  dogs with endoscopic lesions: 0/3

## CC(CCc1ccc(O)cc1)NCCc1ccc(O)c(O)c1 (stereo not drawn) [dobutamine]
[2]; G1 control group
  difference between pre and post stress EF%: 0.25 ± 0.08
[2]; G1 control group, 5 then 10 μg/kg/minute infusion
  difference between pre and post stress FS%: 0.44 ± 0.14
[2]; [18]
  difference between pre and post stress EF%: 0.30 ± 0.08
  difference between pre and post stress FS%: 0.49 ± 0.13
[2]; G3 MVMD, DIVEd/Ao above 2.8
  difference between pre and post stress EF%: 0.13 ± 0.09
  difference between pre and post stress FS%: 0.19 ± 0.14

## CC(C)NCC(O)COc1ccc(CC(N)=O)cc1 (stereo not drawn) [atenolol]
[3]; 2–3 weeks post-atenolol 1–1.5 mg/kg q12
  maxPG, mean %change ± SD: −15% ± 9
[3]; 2–3 weeks post-atenolol 1–1.5 mg/kg q12, n = 18
  heart rate, mean %change ± SD: −17% ± 13
[3]; post-atenolol
  Percent change in VTI ratio: 6% ± 12

## CC(C)(C)C(=O)OCC(=O)[C@H]1CC[C@H]2[C@@H]3CCC4=CC(=O)CC[C@]4(C)[C@H]3CC[C@]12C [DOCP]
[4]; 12 dogs, range 1-29 days
  median time between the DOCP and CHF: 11 days
[4]; HA/DOCP group
  Median survival after the onset of CHF: 953 days

## CC(C)NCC(O)c1ccc(NS(C)(=O)=O)cc1 (stereo not drawn) [sotalol]
[5]; 2–3 hours post-sotalol
  EF, mean percent change ± SD: −13 ± 16%
  FS, mean percent change ± SD: −14 ± 11%
  LVSA, mean percent change ± SD: −10 ± 12%
[5]; 2–3 hours post-sotalol 2.5 ± 0.2 mg/kg PO, n = 27
  heart rate, mean percent change ± SD: −18 ± 16%

## CN1CCN2c3ncccc3Cc3ccccc3C2C1 (stereo not drawn) [mirtazapine]
[6]
  AUC, liver disease cats versus AMC cats: not significantly different

## Cc1[nH]c(/C=C2\C(=O)Nc3ccc(F)cc32)c(C)c1C(=O)NCCN1CCCC1 [toceranib]
[7]; 16/28, majority Grade 1 or 2 gastrointestinal toxicities
  dogs experiencing adverse events: 57%
[7]; all dogs, 26/28
  Clinical benefit (CB): 93%
[7]; dogs with gross disease, 5/7
  Clinical benefit (CB): 71%
[7]; dogs with microscopic disease
  Clinical benefit (CB): 21/21

## CC[C@H]1OC(=O)C[C@@H](O)[C@H](C)[C@@H](O[C@@H]2O[C@H](C)[C@@H](O[C@H]3C[C@@](C)(O)[C@@H](O)[C@H](C)O3)[C@H](N(C)C)[C@H]2O)[C@@H](CC=O)C[C@@H](C)C(=O)/C=C/C(C)=C/[C@@H]1CO[C@@H]1O[C@H](C)[C@@H](O)[C@@H](OC)[C@H]1OC [tylosin]
[8]
  development of diarrhea: None of the dogs in either group developed diarrhea
[8]; day 7, 6 dogs, day 0 −6.5
  Dysbiosis Index, median: 2.9

## corticotropin (SYSMEHFRWGKPVGKKRRPVKVYPNGAEDESAEAFPLEF; Corticotropin; UniProt P01189 138-176, looked up) [Acthelea]
[9]; control group, 5 healthy dogs, 60 minute post IV
  post-ACTH serum cortisol: 9.00 ± 0.71 µg/dL
[9]; treated group, 10 dogs with hyperadrenocorticism on trilostano
  after ACTH serum cortisol: 7.90 ± 2.1 µg/dL

## CCN(CC)CCNC(=O)c1cc(Cl)c(N)cc1OC [metoclopramide]
[10]; PEG Dose 1
  incidence of regurgitation: 52.4%
[10]; PEG Dose 1, anti-emetic SC 30 minutes before
  incidence of vomiting: 23.8%
[10]; PEG Dose 2
  incidence of regurgitation: 31.6%
  incidence of vomiting: 21.1%

## O=C(N/N=C/c1cccs1)c1ccc2c(c1)OCO2 [LASSBio 294]
Healthy beagle dogs
  increase of shortening fraction: 19.1%
[11]; [19]
  E'/A' ratio: < 1
  E/A ratio: < 1
[11]; 2 mg/kg every 12 hours, n = 7, second week
  increase of FS: 35%

## Cc1c(N(C)CS(=O)(=O)O)c(=O)n(-c2ccccc2)n1C [dipyrone, Dipyrone]
[12]
  control of fever: effectively controlled fever

## Insulin glargine [Toujeo]
[13]
  dogs with peakless time-action profile: 4/8
  duration of action, median: 16.3 h
  peak of action, median: 6.3 h
[13]; 8 healthy dogs
  Median onset of action: 4.0 h

## COc1cccc2c1C(=O)c1c(O)c3c(c(O)c1C2=O)C[C@@](O)(C(=O)CO)C[C@@H]3O[C@H]1C[C@H](N)[C@H](O)[C@H](C)O1 [doxorubicin]
[14]
  activity in the presence of MCT1 and MCT4 small molecule inhibitors: Synergistic activity

## C[C@]12C=CC(=O)C=C1CC[C@@H]1[C@@H]2[C@@H](O)C[C@@]2(C)[C@H]1CC[C@]2(O)C(=O)CO [prednisolone]
[15]
  dogs relapsed during tapering of medication: 13/23
  median treatment duration: 397 days
Healthy beagles
  serum cPL concentration after versus before treatment: significantly higher after than before treatment

## C[S+](C)[O-] [DMSO]
RBCs; 10, 20, 70 and 80% DMSO
  lysis of RBCs: no hemolysis
RBCs; 30, 40 and 90% DMSO
  lysis of RBCs: mild hemolysis
RBCs; 50 and 100% DMSO
  lysis of RBCs: moderate hemolysis
RBCs; 60% DMSO (diluted in PBS)
  lysis of RBCs: marked hemolysis

## CC(=O)S[C@@H]1CC2=CC(=O)CC[C@]2(C)[C@H]2CC[C@@]3(C)[C@@H](CC[C@@]34CCC(=O)O4)[C@H]12 [spironolactone]
[16]
  median survival time: 183 days

## C=C1/C(=C\C=C2/CCC[C@]3(C)[C@@H]([C@H](C)CCCC(C)(C)O)CC[C@@H]23)C[C@@H](O)C[C@@H]1O [calcitriol]
Canine leukocytes; control 551 ± 323
  LPS-stimulated IL-10 production, mean±SD: 791 ± 386 pg/mL
Canine leukocytes; eight dogs, control 1694 ± 1023
  LPS-stimulated leukocyte TNF production, mean±SD: 823 ± 862 pg/mL

## CC/C(=C(\c1ccccc1)c1ccc(OCCN(C)C)cc1)c1ccccc1 [TX, Tamoxifen]
Equine neutrophils
  neutrophil respiratory burst induced by opsonized zymosan: inhibits neutrophil respiratory burst

## Oc1ccc2c(c1)[C@@]13CCCC[C@@]1(O)[C@@H](C2)N(CC1CCC1)CC3 [butorphanol]
[3]; 5 minutes post-butorphanol 0.2–0.25 mg/kg IV, n = 18 dogs
  heart rate, mean %change ± SD: −21% ± 16

## C[C@]12C=CC(=O)C=C1CC[C@@H]1[C@@H]2C(=O)C[C@@]2(C)[C@H]1CC[C@]2(O)C(=O)CO [P, prednisone]
Healthy dogs
  dogs with endoscopic lesions: 1/3

## CN(C)C(=N)N=C(N)N [metformin]
[14]
  activity in the presence of MCT1 and MCT4 small molecule inhibitors: Synergistic activity

## CN1C[C@@H]2C[C@H]1CN2c1cc2c(cc1F)c(=O)c(C(=O)O)cn2C1CC1 [danofloxacin]
[17]
  age as covariate in plasma concentration differences: not for danofloxacin treated calves

B1: C1‐INH: human recombinant C1-esterase Inhibitor (protein, UniProt P05155 23-500, looked up)
Plasma protease C1 inhibitor: NPNATSSSSQDPESLQDRGEGKVATTVISKMLFVEPILEVSSLPTTNSTTNSATKITANTTDEPTTQPTTEPTTQPTIQPTQPTTQLPTDSPTQPTTGSFCPGPVTLCSDLESHSTEAVLGDALVDFSLKLYHAFSAMKKVETNMAFSPFSIASLLTQVLLGAGENTKTNLESILSYPKDFTCVHQALKGFTTKGVTSVSQIFHSPDLAIRDTFVNASRTLYSSSPRVLSNNSDANLELINTWVAKNTNNKISRLLDSLPSDTRLVLLNAIYLSAKWKTTFDPKKTRMEPFHFKNSVIKVPMMNSKKYPVAHFIDQTLKAKVGQLQLSHNLSLVILVPQNLKHRLEDMEQALSPSVFKAIMEKLEMSKFQPTLLTLPRIKVTTSQDMLSIMEKLEFFDFSYDLNLCGLTEDPDLQVSAMQHQTVLELTETGVEAAAASAISVARTLLVFEVQQPFLFVLWDQQHKFPVFMGRVYDPRA
Canine complement
  inhibition of canine complement-mediated hemolysis: dose‐dependent inhibition
